What was measured:
Assay type in all cases: functional
Mus musculus [1] = assay: Trypanocidal Activity at I.C.E. value 0.35 when administered perorally.
[2] = tested on: Trypanosoma brucei rhodesiense; assay: In Vitro measurement of inhibition of thymidine uptake in cell culture of Trypanosoma rhodesiense; details: read-out: ID50 (the source's name)
Method in brief: (§1)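 Parasites harvested from infected rats and incubated 3 h across a drug concentration series, usually 0.1–100 µg/mL. Incorporation of radiolabeled thymidine measured. ID50 is the concentration (µg/mL) producing 50% inhibition.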

Mus musculus [3] = assay: Trypanocidal Activity at I.C.E. value 0.45 when administered subcutaneously.
Method in brief: (§2)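 Blood-stage T. rhodesiense infection came from a standard inoculum lethal to all untreated mice. Drug was given by subcutaneous injection to groups of five mice. Survival beyond 30 days counted as cure. […] Sub-curative doses scored 0, and data were normalized at each dose.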

[4] = tested on: Trypanosoma brucei rhodesiense; assay: In Vitro measurement of inhibition of leucine uptake in cell culture of Trypanosoma rhodesiense; details: read-out: ID50 (the source's name)
Method in brief: (§3)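 Trypanosomes harvested from infected rats, cultured 3 h with several concentrations of drug, usually 0.1–100 µg/mL. Radiolabeled L-leucine uptake measured. ID50 is the concentration in µg/mL giving 50% inhibition of incorporation.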

Mus musculus [5] = assay: Trypanocidal Activity at I.C.E. value 0.23 when administered subcutaneously.; method in brief: as §2
Mus musculus [6] = assay: Trypanocidal Activity at I.C.E. value 0.64 when administered subcutaneously.
Method in brief: (§4)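 Mice, in groups of five per dose, were given a standard inoculum of blood-stage T. rhodesiense that is lethal to all untreated controls, then dosed subcutaneously. Usually 11 dose levels were used (2^n × 0.42 mg/kg).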

[7] = tested on: Trypanosoma brucei rhodesiense; assay: In Vitro measurement of inhibition of thymidine uptake in cell culture of Trypanosoma rhodesiense.; details: read-out: ID50 (the source's name); method in brief: as §1
[8] = tested on: Trypanosoma brucei rhodesiense; assay: In Vitro measurement of inhibition of leucine uptake in cell culture of Trypanosoma rhodesiense.; details: read-out: ID50 (the source's name); method in brief: as §3
Mus musculus [9] = assay: Trypanocidal Activity at I.C.E. value 0.59 when administered subcutaneously.; method in brief: as §4
Mus musculus [10] = assay: Trypanocidal Activity at I.C.E. value 0.69 when administered subcutaneously.; method in brief: as §4
Mus musculus [11] = assay: Trypanocidal Activity at I.C.E. value 0.48 when administered subcutaneously.; method in brief: as §2
Mus musculus [12] = assay: Trypanocidal Activity at I.C.E. value 0.26 when administered subcutaneously.; method in brief: as §2
Mus musculus [13] = assay: Trypanocidal Activity at I.C.E. value 0.58 when administered subcutaneously.; method in brief: as §4
Mus musculus [14] = assay: Trypanocidal Activity at I.C.E. value 0.46 when administered subcutaneously.; method in brief: as §2
Mus musculus [15] = assay: Trypanocidal Activity at I.C.E. value 0.45 when administered perorally.
Mus musculus [16] = assay: Trypanocidal Activity at I.C.E. value 0.36 when administered subcutaneously.
Mus musculus [17] = assay: Trypanocidal Activity at I.C.E. value 0.31 when administered subcutaneously.; method in brief: as §2
Mus musculus [18] = assay: Trypanocidal Activity at I.C.E. value 0.21 when administered subcutaneously.
Mus musculus [19] = assay: Trypanocidal Activity at I.C.E. value 0.33 when administered subcutaneously.; method in brief: as §2
Mus musculus [20] = assay: Trypanocidal Activity at I.C.E. value 0.71 when administered subcutaneously.; method in brief: as §4
Mus musculus [21] = assay: Trypanocidal Activity at I.C.E. value 0.53 when administered perorally.
Mus musculus [22] = assay: Trypanocidal Activity at I.C.E. value 0.86 when administered subcutaneously.; method in brief: as §4
Mus musculus [23] = assay: Trypanocidal Activity at I.C.E. value 0.39 when administered subcutaneously.; method in brief: as §2
[24] = tested on: Trypanosoma brucei rhodesiense; assay: In Vitro measurement of inhibition of Leucine uptake in cell culture of Trypanosoma rhodesiense.; details: read-out: ID50 (the source's name); method in brief: as §3
Mus musculus [25] = assay: Trypanocidal Activity at I.C.E. value 0.10 when administered perorally.
Mus musculus [26] = assay: Trypanocidal Activity at I.C.E. value 0.19 when administered subcutaneously.
Mus musculus [27] = assay: Trypanocidal Activity at I.C.E. value 0.30 when administered subcutaneously.; method in brief: as §2
Mus musculus [28] = assay: Trypanocidal Activity at I.C.E. value 0.17 when administered subcutaneously.
Mus musculus [29] = assay: Trypanocidal Activity at I.C.E. value 0.24 when administered perorally.
Mus musculus [30] = assay: Trypanocidal Activity at I.C.E. value 0.43 when administered subcutaneously.; method in brief: as §2
Mus musculus [31] = assay: Trypanocidal Activity at I.C.E. value 0.27 when administered subcutaneously.; method in brief: as §2

With `Br.C[n+]1cccc(COc2ccc(/C=N/NC3=NCCCN3)cc2)c1.[Br-]` the CD50 (Mus musculus [1]) was 53 mg/kg, the IC50 [2] was 3.7 µg/mL and the CD50 (Mus musculus [3]) was 0.8 mg/kg. It also gave an IC50 [4] of over 10 µg/mL.

Work on `C[n+]1c(COc2ccc(/C=N/Nc3ccccn3)cc2)cn2ccccc21.Cc1ccc(S(=O)(=O)[O-])cc1` yielded an IC50 [2] of 7.9 µg/mL, a CD50 (Mus musculus [5]) of 53 mg/kg and an IC50 [4] of 10.1 µg/mL.

In the case of `Br.Cn1cc[n+](C)c1/C=C/c1ccc(/C=N/NC2=NCCN2)cc1.[Br-]`, the CD50 (Mus musculus [6]) is reported as 1.6 mg/kg.

In the case of `Br.CCNC(=N)N/N=C/c1ccc(-c2cn3ccccc3[n+]2C)cc1.[Br-]`, the IC50 [7] is reported as 0.4 µg/mL, the IC50 [8] is reported as 0.5 µg/mL and the CD50 (Mus musculus [9]) is reported as 0.1 mg/kg.

With `Br.Cc1ccc2n(c1)cc(/C=C/c1ccc(/C=N/NC(=N)NO)cc1)[n+]2C.[Br-]` the CD50 (Mus musculus [10]) was 3.3 mg/kg.

Molecule `Cc1ccc2n(c1)cc(-c1ccc(/C=N/Nc3ccccn3)cc1)[n+]2C.[Br-]` has a CD50 (Mus musculus [11]) of 0.8 mg/kg.

Work on `C[n+]1c(COc2ccc(C(=N)N)cc2)cn2ccccc21.Cl.[Cl-]` yielded a CD50 (Mus musculus [12]) of 3.3 mg/kg, an IC50 [2] of 0.7 µg/mL and an IC50 [4] of 12 µg/mL.

In the case of `C/N=C(\NC)N/N=C/c1ccc(-c2cn3ccccc3[n+]2C)cc1.I.[I-]`, the CD50 (Mus musculus [13]) is reported as 0.2 mg/kg.

In the case of `C[n+]1c(/C=C/c2ccc(/C=N/NC(=O)c3ccc(N)cc3)cc2)cn2ccccc21.Cc1ccc(S(=O)(=O)[O-])cc1`, the CD50 (Mus musculus [13]) is reported as 6.6 mg/kg.

`Br.CC/N=C(\NCC)N/N=C/c1ccc(/C=C/c2n(C)cc[n+]2C)cc1.[Br-]` was tested, and the CD50 (Mus musculus [14]) was 1.6 mg/kg.

`Br.C[n+]1cccc(COc2ccc(/C=N/NC3=NCCN3)cc2)c1.[Br-]` was tested, and the CD50 (Mus musculus [15]) was 13 mg/kg and the CD50 (Mus musculus [16]) was 3.3 mg/kg.

`C[n+]1c(-c2ccc(/C=N/Nc3ncccn3)cc2)cn2ccccc21.[Br-]` showed a CD50 (Mus musculus [12]) of 6.6 mg/kg.

`Br.CC[S+]([O-])c1ccc2n(c1)cc(-c1ccc(/C=N/NC(=N)N)cc1)[n+]2C.[Br-]` (centres undefined) was tested, and the CD50 (Mus musculus [6]) was 1.6 mg/kg.

`Br.Cc1ccn2cc(-c3ccc(/C=N/NC(=N)NN4CCOCC4)cc3)[n+](C)c2c1.[Br-]` was tested, and the CD50 (Mus musculus [17]) was 0.8 mg/kg.

`C[n+]1c(-c2ccc(C(=N)N)cc2)cn2ccccc21.Cl.[Cl-]` showed a CD50 (Mus musculus [18]) of 26 mg/kg.

Molecule `Br.C[n+]1c(-c2ccc(/C=N/NC(=N)N3CCOCC3)cc2)cn2ccccc21.[Br-]` has a CD50 (Mus musculus [19]) of 0.4 mg/kg.

`C[n+]1c(/C=C/c2ccc(/C=N/NC3=NCCCN3)cc2)cn2ccccc21.[Br-]` gave a CD50 (Mus musculus [20]) of 0.4 mg/kg and a CD50 (Mus musculus [21]) of 13 mg/kg.

With `Br.CNC(=N)N/N=C/c1ccc(-c2c([N+](=O)[O-])n3ccccc3[n+]2C)cc1.[Br-]` the CD50 (Mus musculus [19]) was 0.4 mg/kg, the IC50 [2] was 5.4 µg/mL and the IC50 [4] was 3.4 µg/mL.

Molecule `Br.Cc1ccc2n(c1)cc(COc1ccc(/C=N/NC3=NCCN3)cc1)[n+]2C.[Br-]` has a CD50 (Mus musculus [22]) of 0.8 mg/kg.

For `Cc1ccc(S(=O)(=O)O)cc1.Cc1ccc(S(=O)(=O)[O-])cc1.Cc1ccc2n(c1)cc(-c1ccc(/C=N/NC(=N)N3CCSC3)cc1)[n+]2C`, the IC50 [7] was over 10 µg/mL, the CD50 (Mus musculus [23]) was 6.6 mg/kg and the IC50 [24] was 0.5 µg/mL.

Work on `Br.Cn1c[n+](Cc2ccc(/C=N/NC3=NCCN3)cc2)c2ccccc21.[Br-]` yielded a CD50 (Mus musculus [25]) of 424 mg/kg, an IC50 [2] of 11.1 µg/mL and a CD50 (Mus musculus [26]) of 3.3 mg/kg. It also gave an IC50 [4] of over 10 µg/mL.

`Br.CN1CCN(C(=N)N/N=C/c2ccc(-c3cn4ccccc4[n+]3C)cc2)CC1.[Br-]` showed a CD50 (Mus musculus [18]) of 3.3 mg/kg.

For `Br.CC/N=C(\NCC)N/N=C/c1ccc(OCc2n(C)cc[n+]2C)cc1.[Br-]`, the CD50 (Mus musculus [27]) was 13 mg/kg.

`CC(=O)Nc1ccc(-c2cn3ccccc3[n+]2C)cc1.[I-]` was tested, and the CD50 (Mus musculus [28]) was 212 mg/kg, the IC50 [2] was over 10 µg/mL and the CD50 (Mus musculus [29]) was 106 mg/kg. The IC50 [4] was over 10 µg/mL.

`Cc1ccc(S(=O)(=O)O)cc1.Cc1ccc(S(=O)(=O)[O-])cc1.Cn1cc[n+](C)c1COc1ccc(/C=N/NC(=N)N2CCCC2)cc1` gave a CD50 (Mus musculus [5]) of 6.6 mg/kg.

With `C[n+]1c(-c2ccc(/C=N/Nc3nc(N)nc(N)n3)cc2)cn2ccccc21.Cc1ccc(S(=O)(=O)[O-])cc1` the CD50 (Mus musculus [30]) was 6.6 mg/kg.

For `C[n+]1c(COc2ccc(/C=N/Nc3nccs3)cc2)cn2ccccc21.[Br-]`, the CD50 (Mus musculus [31]) was 53 mg/kg.

Work on `Br.C[n+]1c(-c2ccc(/C=N/NC(=N)N)cc2)cn2c1CCCC2.[Br-]` yielded a CD50 (Mus musculus [30]) of 0.4 mg/kg.

From ChEMBL document CHEMBL1124947, “Cationic antiprotozoal drugs. Trypanocidal activity of 2-(4'-formylphenyl)imidazo[1,2-a]pyridinium guanylhydrazones and related derivatives of quaternary heteroaromatic compounds” (J Med Chem, 1990)
